Experiments:
[1] = target: T1, 2-5A-dependent ribonuclease (Mus musculus) (UniProt Q05921); assay: Molar concentration required to displace 50% of the radiolabeled probe from 2-5A (Adenosine dependent endoribonuclease) in endonuclease-nitrocellulose complex
T1 sequence (whole entry): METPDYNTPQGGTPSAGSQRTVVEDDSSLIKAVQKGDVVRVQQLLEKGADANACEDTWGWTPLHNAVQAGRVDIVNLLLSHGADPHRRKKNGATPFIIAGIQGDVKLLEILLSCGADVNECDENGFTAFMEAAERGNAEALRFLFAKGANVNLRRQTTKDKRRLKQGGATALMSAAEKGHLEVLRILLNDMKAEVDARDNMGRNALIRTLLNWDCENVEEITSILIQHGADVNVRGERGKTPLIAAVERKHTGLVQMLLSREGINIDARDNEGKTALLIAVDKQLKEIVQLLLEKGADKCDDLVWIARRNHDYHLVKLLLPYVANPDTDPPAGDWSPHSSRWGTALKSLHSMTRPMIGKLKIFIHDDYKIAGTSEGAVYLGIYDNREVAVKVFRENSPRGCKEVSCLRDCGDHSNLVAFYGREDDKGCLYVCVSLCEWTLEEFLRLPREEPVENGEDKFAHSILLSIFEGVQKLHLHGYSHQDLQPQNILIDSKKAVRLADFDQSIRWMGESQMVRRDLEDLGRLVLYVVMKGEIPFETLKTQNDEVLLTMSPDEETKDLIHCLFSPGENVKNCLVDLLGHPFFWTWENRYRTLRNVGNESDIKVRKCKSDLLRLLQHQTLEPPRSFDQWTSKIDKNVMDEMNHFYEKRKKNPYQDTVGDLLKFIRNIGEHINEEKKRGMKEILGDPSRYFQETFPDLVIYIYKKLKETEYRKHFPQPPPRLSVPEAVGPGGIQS
Method in brief: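 Radiobinding assay of Knight et al. on the 2-5A-dependent endoribonuclease from mouse L cells. Oligomer is added against the radiolabeled probe ppp5'A2'p5'A2'p5'A2'p5'A3'[³²P]p5'C3'p. The value is the oligomer concentration that prevents 50% of the added probe from binding the endonuclease.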

[2] = target: T1, 2-5A-dependent ribonuclease (Mus musculus); assay: Molar concentration needed to give 50% prevention of 2-5A (Adenosine dependent endoribonuclease)

Structure (SMILES) | Concentration [1] | Concentration [2]
O=P(O)(O)OC[C@H]1OC(n2cnc3c(O)ncnc32)[C@H](OP(=O)(O)OC[C@H]2OC(n3cnc4c(O)ncnc43)[C@H](OP(=O)(O)OC[C@H]3OC(n4cnc5c(O)ncnc54)[C@H](O)[C@@H]3O)[C@@H]2O)[C@@H]1O (some centres undefined) | 3.3e-06 | > 0.0001
Nc1ncnc2c1ncn2[C@@H]1O[C@H](COP(=O)(O)O[C@@H]2[C@H](O)[C@@H](COP(=O)(O)O[C@@H]3[C@H](O)[C@@H](COP(=O)(O)O)O[C@H]3n3cnc4c(N)ncnc43)O[C@H]2n2cnc3c(N)ncnc32)[C@@H](O)[C@H]1O (stereo in doubt; 11) | 2e-09 | 
Nc1ncnc2c1ncn2C1O[C@H](COP(=O)(O)O[C@H]2C(n3cnc4c(N)ncnc43)O[C@H](COP(=O)(O)O[C@H]3C(n4cnc5c(N)ncnc54)O[C@H](COP(=O)(O)O[C@H]4C(n5cnc6c(N)ncnc65)O[C@H](COP(=O)(O)O[C@H]5C(n6cnc7c(N)ncnc76)O[C@H](COP(=O)(O)O[C@H]6C(n7cnc8c(N)ncnc87)O[C@H](CO)[C@H]6O)[C@H]5O)[C@H]4O)[C@H]3O)[C@H]2O)[C@@H](O)[C@H]1O (some centres undefined) | 1.3e-08 | 
Nc1ncnc2c1ncn2[C@@H]1O[C@H](COP(=O)(O)O[C@@H]2[C@H](O)[C@@H](COP(=O)(O)O[C@@H]3[C@H](O)[C@@H](COP(=O)(O)OP(=O)(O)OP(=O)(O)O)O[C@H]3n3cnc4c(N)ncnc43)O[C@H]2n2cnc3c(N)ncnc32)[C@@H](O)[C@H]1O | 5e-10 | 
Nc1ncnc2c1ncn2C1OC(CO)C(O)C1OP(=O)(O)OC[C@H]1OC(n2cnc3c(N)ncnc32)[C@H](O)[C@@H]1O (some centres undefined) |  | > 0.001
Nc1ncnc2c1ncn2[C@@H]1O[C@H](COP(=O)(O)O[C@@H]2[C@H](O)[C@@H](COP(=O)(O)O[C@@H]3[C@H](O)[C@@H](COP(=O)(O)O[C@@H]4[C@H](O)[C@@H](CO)O[C@H]4n4cnc5c(N)ncnc54)O[C@H]3n3cnc4c(N)ncnc43)O[C@H]2n2cnc3c(N)ncnc32)[C@@H](O)[C@H]1O | 2.2e-08 | 1e-05
Nc1ncnc2c1ncn2[C@@H]1O[C@H](COP(=O)(O)O[C@@H]2[C@H](O)[C@@H](COP(=O)(O)O[C@@H]3[C@H](O)[C@@H](CO)O[C@H]3n3cnc4c(N)ncnc43)O[C@H]2n2cnc3c(N)ncnc32)[C@@H](O)[C@H]1O | 8e-07 | > 0.0001
Nc1ccn(C2O[C@H](COP(=O)(O)O[C@H]3C(n4ccc(N)nc4=O)O[C@H](COP(=O)(O)O[C@H]4C(n5ccc(N)nc5=O)O[C@H](COP(=O)(O)O)[C@H]4O)[C@H]3O)[C@@H](O)[C@H]2O)c(=O)n1 (some centres undefined) | 3.3e-06 | > 0.0001
O=P(O)(O)OP(=O)(O)OP(=O)(O)OCC1OC(n2cnc3c(O)ncnc32)C(OP(=O)(O)OCC2OC(n3cnc4c(O)ncnc43)C(OP(=O)(O)OC[C@H]3OC(n4cnc5c(O)ncnc54)[C@H](O)[C@@H]3O)C2O)C1O (some centres undefined) | 2.6e-07 | > 0.00013
Nc1ncnc2c1ncn2C1O[C@H](COP(=O)(O)O[C@H]2C(n3cnc4c(N)ncnc43)O[C@H](COP(=O)(O)O[C@H]3C(n4cnc5c(N)ncnc54)O[C@H](COP(=O)(O)O[C@H]4C(n5cnc6c(N)ncnc65)O[C@H](COP(=O)(O)O[C@H]5C(n6cnc7c(N)ncnc76)O[C@H](CO)[C@H]5O)[C@H]4O)[C@H]3O)[C@H]2O)[C@@H](O)[C@H]1O (some centres undefined) | 1.3e-08 | 7e-06
Nc1ncnc2c1ncn2[C@@H]1O[C@H](COP(=O)(O)O[C@@H]2[C@H](O)[C@@H](COP(=O)(O)O[C@@H]3[C@H](O)[C@@H](COP(=O)(O)O[C@@H]4[C@H](O)[C@@H](COP(=O)(O)O)O[C@H]4n4cnc5c(N)ncnc54)O[C@H]3n3cnc4c(N)ncnc43)O[C@H]2n2cnc3c(N)ncnc32)[C@@H](O)[C@H]1O | 7e-10 | 1e-06
Nc1ncnc2c1ncn2C1O[C@H](COP(=O)(O)O[C@H]2C(n3cnc4c(N)ncnc43)O[C@H](COP(=O)(O)O[C@H]3C(n4cnc5c(N)ncnc54)O[C@H](COP(=O)(O)O[C@H]4C(n5cnc6c(N)ncnc65)O[C@H](COP(=O)(O)O[C@H]5C(n6cnc7c(N)ncnc76)O[C@H](COP(=O)(O)O[C@H]6C(n7cnc8c(N)ncnc87)O[C@H](COP(=O)(O)O)[C@H]6O)[C@H]5O)[C@H]4O)[C@H]3O)[C@H]2O)[C@@H](O)[C@H]1O (some centres undefined) | 1e-09 | 

Results, then the molecule that gave them:

Concentration [1] | Concentration [2] | Structure (SMILES)
9e-10 | 5e-07 | Nc1ncnc2c1ncn2C1O[C@H](COP(=O)(O)O[C@H]2C(n3cnc4c(N)ncnc43)O[C@H](COP(=O)(O)O[C@H]3C(n4cnc5c(N)ncnc54)O[C@H](COP(=O)(O)O[C@H]4C(n5cnc6c(N)ncnc65)O[C@H](COP(=O)(O)O[C@H]5C(n6cnc7c(N)ncnc76)O[C@H](COP(=O)(O)O)[C@H]5O)[C@H]4O)[C@H]3O)[C@H]2O)[C@@H](O)[C@H]1O (some centres undefined)
4e-06 |  | Nc1ncnc2c1ncn2[C@@H]1O[C@H](COP(=O)(O)O[C@@H]2[C@H](O)[C@@H](COP(=O)(O)O)O[C@H]2n2cnc3c(N)ncnc32)[C@@H](OP(=O)(O)O)[C@H]1O
8e-10 | 1e-06 | Nc1ncnc2c1ncn2[C@@H]1O[C@H](COP(=O)(O)O[C@@H]2[C@H](O)[C@@H](COP(=O)(O)O[C@@H]3[C@H](O)[C@@H](COP(=O)(O)O)O[C@H]3n3cnc4c(N)ncnc43)O[C@H]2n2cnc3c(N)ncnc32)[C@@H](O)[C@H]1O (stereo in doubt; 2)
1.1e-06 | > 0.0001 | O=c1ccn(C2O[C@H](COP(=O)(O)O[C@H]3C(n4ccc(=O)[nH]c4=O)O[C@H](COP(=O)(O)O[C@H]4C(n5ccc(=O)[nH]c5=O)O[C@H](COP(=O)(O)O)[C@H]4O)[C@H]3O)[C@@H](O)[C@H]2O)c(=O)[nH]1 (some centres undefined)
4e-07 |  | Nc1ncnc2c1ncn2[C@@H]1O[C@H](COP(=O)(O)O[C@@H]2[C@H](O)[C@@H](COP(=O)(O)O)O[C@H]2n2cnc3c(N)ncnc32)[C@@H](O)[C@H]1OP(=O)(O)O
2e-05 | > 0.0002 | Nc1ncnc2c1ncn2C1O[C@H](COP(=O)(O)O[C@H]2C(n3cnc4c(N)ncnc43)O[C@H](COP(=O)(O)O)[C@H]2O)[C@@H](O)[C@H]1O (some centres undefined)

Source: ChEMBL document CHEMBL1122663, “Oligonucleotide structural parameters that influence binding of 5'-O-triphosphoadenylyl-(2'----5')-adenylyl-(2'----5')-adenosine to the 5'-O-triphosphoadenylyl-(2'----5')-adenylyl-(2'----5')-adenosine dependent endoribonuclease: chain length, phosphorylation state, and heterocyclic base” (J Med Chem, 1984)
